Results taken from the RNAGym collection of RNA variant scans (doi:10.1126/science.aae0568).
Variants at the floor of the assay were thinned out.

B1: tRNA (parent)
chain: GUUCCGUUGGCGUAAUGGUAACGCGUCUCCCUCCUAAGGAGAAGACUGCGGGUUCGAGUCCCGUACGGAACG

Variants of: B1
Experiment: yeast fitness relative to wild type (ratio to wild type); higher = fitter; tRNA-Arg(CCU), competitive growth, 37 C, YPD
Procedure, shortened: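 For this measurement, the tRNA-Arg(CCU) gene was varied by chemical synthesis at a 3% per-site mutation rate across 69 sites, and each variant was placed at the native genomic locus in Saccharomyces cerevisiae. The pooled strains went through a 24-hour competition in YPD at 37°C in six parallel replicates, with amplicons from start and end populations read by 100-nucleotide paired-end sequencing. Darwinian fitness relative to wild type followed from the change in each genotype's frequency. Genotypes needed ≥ 100 starting reads, and estimates < 0.5 were set to 0.5.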

Variant | yeast fitness
GUUCCGUUGGCGUAAAGGUAACGCGUCUCCCUCCUAGGGAGAAGACUGCGGGUUCGAGUCCUGUACGGAACG [U16A A37G C62U] | 0.543
GUUCCGUUGGCGUAAAGGUUACGGGUCUCCCUGCUAAGGAGAAGACUGCGGGUUCGAGUCACGUACGGAACG [U16A A20U C24G C33G C61A] | ≤ 0.5
GUUCCGUUGGCGUAUUGGUAACGCGACUCCCUCCUAGGGAGAAGACUGCGGGUUCGAGUCCCGAACGGAACG [A15U U26A A37G U64A] | ≤ 0.5
GUUCCGUUGGCGUAUUGGUAACGCGUCUCCCUCCUAAGGAGAAGACUGCGGGGUCGAGUCCCGUACGGAACG [A15U U53G] | 0.539
GUUCCGUUGGCGUAUUGGUAACGCGUCUCCCUCCUAAGGAGAAGACUGCGGGCUCGAGUCCCGUACGGAACG [A15U U53C] | 0.71
GUUCCGUUGGCGUAAAGGUACCGCGUCUCCCUCCUAAGGAGAAGUCUGCGGGUUCGAGUUCCGUACCGAACG [U16A A21C A45U C60U G67C] | ≤ 0.5
GUUCCGUUGGCGUAAAGGUAACGUGUCUCCCUCCUAAGGAGAAGACUGCGGGUUCGAGUCGCGUGCGGAACG [U16A C24U C61G A65G] | ≤ 0.5
GUUCCGUUGGCGUAUUGGUAACGCGUCUCCCGCCUAAGGAGAAAACUGCAGGUACGAGUCCCGUACGGAACG [A15U U32G G44A G50A U54A] | ≤ 0.5
GUUCCGUUGGCGUAUUGGUAACGCGACUCCAUCCUAAGGAGAAGACUGCGGGUUCGAGUCCCGUACUGAACG [A15U U26A C31A G67U] | ≤ 0.5
GUUCCGUUGGCGUAUUGGUAACGCGUCUCCCUCCUAAGGAGAAGACUGCGGGUUCGAGUCCCGCGCGGAACG [A15U U64C A65G] | 0.528
GUUCCGUUGGCGUAAAGGUAGCGCGUCUCCCUCUUAAGGAGAAGACUGCGGGUUCGAGUCCCGUACGGAACG [U16A A21G C34U] | ≤ 0.5
GUUCCGUUGGCGUAAAGGUUACGGGUCUCCAUGCUAAGGAGAAGACUGCGGGUUCGAGUCACGUACCGAACG [U16A A20U C24G C31A C33G C61A G67C] | ≤ 0.5
GUUCCGUUGGCGUAAAGGUAUCGAGUCUCCCUCCUAAGGAGAAGACUGCGGAUUCGAGUCCCGUACGGAACG [U16A A21U C24A G52A] | ≤ 0.5
GUUCCGUUGGCGUAUUGGUAACGCGUCUCCCUCCUAAGGAGAAGACUGCGGGUUCGAGUCCCGAACGGAACG [A15U U64A] | 0.709
GUUCCGUUGGCGUAAAGGUAAUGCGUCUCCCUCCUAAGGAGAAGACUGCGGGUUCGAGUCCCGUACGGAACG [U16A C22U] | 0.773
GUUCCGUUGGCGUAAAGGUAAAGCGUCUCCCUCCUAAGGAGAAGACUGCGGGUUCGAGUCCCGUACGGAACG [U16A C22A] | 0.941
GUUCCGUUGGCGUAAAGGUAAGGCGUCUCCCUCCUAAGGAGAAGACUGCGGGUUCGAGUCCCGUACGGAACG [U16A C22G] | 0.989
GUUCCGUUGGCGUAAAGGUGACGCGUUUCCCUCCUAAGGACAAGACUGCGGGUUUGAGUCCCGUACGGUACG [U16A A20G C27U G41C C55U A69U] | ≤ 0.5
GUUCCGUUGGCGUAUUGGUAACGCGUCUCCCUCCAAAGGAGAUGAUUGCGGGUUCGAGUCCCGUACGGAACG [A15U U35A A43U C46U] | 0.695

Variant | yeast fitness
GUUCCGUUGGCGUAAAGGUAACGCGUCUCCCUCCUAUGGAGAAGACUGCGGGUUCAAGUCCAGUACGGGACG [U16A A37U G56A C62A A69G] | ≤ 0.5
GUUCCGUUGGCGUAUUGGUAACGCGACUCCAUCCUAAGGAGAAGACUGCGGGUUCGAGUCCCGUACGGAACG [A15U U26A C31A] | ≤ 0.5
GUUCCGUUGGCGUAUUGGUAACGCGUCUCCCUCCUAAGGAGAAGACUGCGGGUUCGAGCCCAGUACGGAACG [A15U U59C C62A] | ≤ 0.5
GUUCCGUUGGCGUAAAGGUAACGUGUCUCCCUCCUAAGGAGAAGACUGCGGGUUCGAGUCCUGUACGGAACG [U16A C24U C62U] | 0.692
GUUCCGUUGGCGUAUUGGUAACGCGUCUCCCUCCUAAGGAGAAGACAGCGGGUUCGAGUCCCAUACGGAACG [A15U U47A G63A] | ≤ 0.5
GUUCCGUUGGCGUAAAGGUAACGGGUCUCCCUCCUAAGGAGACGACUGCGGGUUCGAGUCCCGUACGGAACG [U16A C24G A43C] | 0.512
GUUCCGUUGGCGUAAAGGUAACGCGUCUCCCUCCUAAGGAGAAGACUGCGGGUUCGAGUCCCGUGCGGAACG [U16A A65G] | 0.933
GUUCCGUUGGCGUAAAGGUAACGUGUCUCCCUCAUAAGGAGAAGACUGCGGGUUCGAGUCCCGUGCGGAACG [U16A C24U C34A A65G] | 0.716
GUUCCGUUGGCGUAAAGGUAACGGGUCUCCCUCCUAAGGAGAAGACUGGGGGCUCGAGUCCCGUACGGAACG [U16A C24G C49G U53C] | ≤ 0.5
GUUCCGUUGGCGUAAAGGUAACGCGUCUCCCUCCUAAGGAGAAGACUGCGGGUUCGUGUCCCGUACGGUACG [U16A A57U A69U] | 0.526
GUUCCGUUGGCGUAUUGGUAACGCGUCCCCCUCCUAAGGAGAAGACUGCGGGUUCGAGUCCCGUACGGAACG [A15U U28C] | 0.772
GUUCCGUUGGCGUAAAGGUAACGCGUCUCCCUCCUAAGGAGAAGACUGCGGGUUCGAGUCCCGUACGGGACG [U16A A69G] | 0.853
GUUCCGUUGGCGUAAAGGUAACGCGUCUCCCUCCUAAGGAGAAGACUGCGGGUUCGAGUCCCGUACGGCACG [U16A A69C] | 0.969
GUUCCGUUGGCGUAAAGGUAACGGGUCUCCCUCCUAAGGAGAAGACUGCGAGUUCGAGUCCCGUACGGAACG [U16A C24G G51A] | ≤ 0.5
GUUCCGUUGGCGUAAAGGUAACGUGUCUCCCUCAUAAGGAGAAGACUGCGGGUUCGAGUCCCGUACGGAACG [U16A C24U C34A] | 0.656
GUUCCGUUGGCGUAAAGGUAAGGCGUCUCCCUCCUAAGGAGAAGACUGCGGGUUCGAGUCUCGUGCGGAACG [U16A C22G C61U A65G] | ≤ 0.5
GUUCCGUUGGCGUAUUGGUAACGCGUCACCCUCCUAAGGAGAAGACUGCGGGUUCGAGUCCCGUACGCAACG [A15U U28A G68C] | ≤ 0.5
GUUCCGUUGGCGUAAAGGUAAUGCGUCUCCCUCCUAAGGAGAAGACUACGGGUUCGAGUCCCGUACGGAACG [U16A C22U G48A] | 0.631
